ChEMBL document CHEMBL1154211, “Curcumin inhibits ACTH- and angiotensin II-stimulated cortisol secretion and Ca(v)3.2 current” (J Nat Prod, 2009)
Calls of active or inactive are those of the source. The calls are words filed in the database; no cut-off is given here.

Legend:
[1] = Inhibition of ACTH-stimulated cortisol secretion in bovine AZF cells after 3 hrs by EIA; format: functional, Bos taurus
[2] = molecular target: T1, Potassium channel subfamily K member 2 (Bos taurus, UniProt Q8HY88); assay: Inhibition of TREK-1 K(+) channel in bovine AZF cells; format: cell-based
T1 sequence (Q8HY88 whole entry): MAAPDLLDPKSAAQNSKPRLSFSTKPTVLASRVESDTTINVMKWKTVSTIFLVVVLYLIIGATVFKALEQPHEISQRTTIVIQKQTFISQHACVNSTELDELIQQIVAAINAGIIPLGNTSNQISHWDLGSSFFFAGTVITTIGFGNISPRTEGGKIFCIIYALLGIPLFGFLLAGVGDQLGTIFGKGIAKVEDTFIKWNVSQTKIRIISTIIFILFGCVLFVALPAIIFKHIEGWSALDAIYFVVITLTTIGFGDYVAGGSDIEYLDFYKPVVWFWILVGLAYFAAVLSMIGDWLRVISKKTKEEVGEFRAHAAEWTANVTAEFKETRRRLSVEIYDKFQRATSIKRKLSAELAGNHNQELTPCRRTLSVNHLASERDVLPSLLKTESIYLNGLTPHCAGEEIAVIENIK

[3] = Inhibition of Ang2-stimulated cortisol secretion in bovine AZF cells at 20 uM after 2 hrs by EIA; conditions: Bos taurus
[4] = Inhibition of 8CPT-cAMP-induced cortisol secretion in bovine AZF cells at 10 uM after 1 hr by EIA; format: functional; conditions: Bos taurus
How it was run: (§1)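 Bovine adrenal zona fasciculata cells from 2–3-yr steers were plated on fibronectin-coated dishes in DMEM/F12 with 10% FBS and antioxidants for 24 h. They were then switched to serum-free DMEM/F12 with BSA, ascorbate, tocopherol, insulin and transferrin, and treated with 250 µM 8CPT-cAMP ± curcumin (1–20 µM). Medium cortisol was measured by EIA in duplicate from duplicate samples, as mean ± SEM.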

[5] = Induction of cortisol secretion in bovine AZF cells at 20 uM after 0.5 to 24 hrs by EIA relative to control; format: functional, Bos taurus
How it was run: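 AZF cells from adrenal glands of 2–3 yr steers were plated 24 h on fibronectin in DMEM/F12 with 10% FBS, tocopherol, selenite and ascorbate. Medium was then switched to serum-free DMEM/F12 with BSA, ascorbate, tocopherol, insulin and transferrin, with or without compound, at 37 °C. Media were collected at 0.5, 2 and 24 h, and cortisol was measured by EIA (duplicates of duplicate samples, mean ± SEM).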

[6] = Inhibition of ACTH-stimulated cortisol secretion in bovine AZF cells at 10 uM after 0.5 hrs by EIA; format: functional; conditions: Bos taurus
How it was run: (§2)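 AZF cells were taken from steer adrenals and plated 24 h on fibronectin in serum-containing DMEM/F12 with antioxidants, then moved to serum-free supplemented DMEM/F12. They were exposed to ACTH(1–24) ± curcumin (1–20 µM) for 0.5, 2 or 24 h. Collected media were assayed for cortisol by EIA, in duplicate from duplicate samples, as mean ± SEM.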

[7] = Inhibition of 8CPT-cAMP-induced cortisol secretion in bovine AZF cells at 10 uM after 24 hrs by EIA; format: functional; conditions: Bos taurus; how it was run: as §1
[8] = system: AZF; assay: Inhibition of 8CPT-cAMP-induced cortisol secretion in bovine AZF cells at 1 to 20 uM after 1 hr by EIA; format: functional, cell-based; conditions: Bos taurus; how it was run: as §1
[9] = Inhibition of ACTH-stimulated cortisol secretion in bovine AZF cells after 24 hrs by EIA; format: functional, Bos taurus
[10] = Inhibition of ACTH-induced CYP11a1 mRNA expression in bovine AZF cells at 10 uM after 24 hrs using [alpha32P]dCTP labeled probes by Northern blot analysis; format: functional; conditions: Bos taurus
How it was run: (§3)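 Steer AZF cells ((5–8) × 10^6 per dish, fibronectin-coated) were plated 24 h with serum, then held in serum-free supplemented DMEM/F12. They were preincubated 10 min with curcumin (10 µM), then given 2 nM ACTH for 24 h. Total RNA (10 µg/lane) was run on a denaturing gel and Northern blotted with bovine CYP11a1 or StAR probes. Bands were quantified by phosphorimaging as % control, with 18S rRNA as loading reference and ≥2 experiments.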

[11] = system: AZF; assay: Inhibition of Cav3.2 channel in bovine AZF cells at 10 uM by cell patch clamp assay; format: cell-based; conditions: Bos taurus
How it was run: (§4)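 Whole-cell T-type Ca2+ currents were recorded from bovine AZF cells 2–12 h after plating (10–15 pF, <15 µm). The pipette held CsCl/BAPTA/MgATP at pH 7.2, and the bath held TEA-Cl with 20 mM Ca2+ at pH 7.4. Current was recorded in standard saline, then the cell was superfused with 5, 10 or 20 µM curcumin, and % inhibition of current amplitude was measured (n = 4–6).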

[12] = system: AZF; assay: Inhibition of ACTH-stimulated cortisol secretion in bovine AZF cells at 1 to 20 uM after 0.5 hrs by EIA; format: functional, cell-based; conditions: Bos taurus; how it was run: as §2
[13] = system: AZF; assay: Inhibition of Cav3.2 channel in bovine AZF cells at 5 uM by cell patch clamp assay; format: cell-based; conditions: Bos taurus; how it was run: as §4
[14] = Inhibition of ACTH-stimulated cortisol secretion in bovine AZF cells at 10 uM after 2 hrs by EIA; format: functional; conditions: Bos taurus; how it was run: as §2
[15] = system: AZF; assay: Inhibition of Cav3.2 channel in bovine AZF cells at 20 uM by cell patch clamp assay; format: cell-based; conditions: Bos taurus; how it was run: as §4
[16] = Inhibition of ACTH-induced StAR mRNA expression in bovine AZF cells at 10 uM after 24 hrs using [alpha32P]dCTP labeled probes by Northern blot analysis; format: functional; conditions: Bos taurus; how it was run: as §3
[17] = Inhibition of ACTH-stimulated cortisol secretion in bovine AZF cells at 10 uM after 2 4 hrs by EIA; format: functional; conditions: Bos taurus; how it was run: as §2

IC50 [2]: 930 nM
SMILES: COc1cc(/C=C/C(=O)CC(=O)/C=C/c2ccc(O)c(OC)c2)ccc1O [CURCUMIN]
inhibition (INH) [1]: 89% | inhibition at 20 µM [3]: 94.5% | inhibition at 10 µM [4]: 92.9% | fold change (FC) [5]: 2 | inhibition at 10 µM [6]: 81.1% | inhibition at 10 µM [7]: 96.8% | inhibition [8]: Active | inhibition (INH) [9]: 92% | inhibition at 10 µM [10]: 59% | inhibition [11]: 41% | inhibition [12]: Active | inhibition [13]: 31.9% | inhibition at 10 µM [14]: 92.4% | inhibition [15]: 53.3% | inhibition at 10 µM [16]: 99% | inhibition at 10 µM [17]: 91%
